According to ChEMBL document CHEMBL4819034, “Tricyclic-Carbocyclic RORγt Inverse Agonists-Discovery of BMS-986313” (J Med Chem, 2021):

Legend:
[1] = Volume of distribution at steady state in rat at 2 mg/kg, iv; assay type: ADME, organism-based; settings: in vivo, read-out: Vdss
Method in brief: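 Single intravenous dose: mouse and rat 2 mg/kg, dog and cynomolgus 1 mg/kg. Steady-state volume of distribution was derived from the IV arm. Values are means from three or more animals.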

[2] = biological target: T1, Oxysterols receptor LXR-beta (Homo sapiens, UniProt P55055); assay: Inverse agonist activity at LXRbeta (unknown origin)
T1 sequence (P55055 whole entry): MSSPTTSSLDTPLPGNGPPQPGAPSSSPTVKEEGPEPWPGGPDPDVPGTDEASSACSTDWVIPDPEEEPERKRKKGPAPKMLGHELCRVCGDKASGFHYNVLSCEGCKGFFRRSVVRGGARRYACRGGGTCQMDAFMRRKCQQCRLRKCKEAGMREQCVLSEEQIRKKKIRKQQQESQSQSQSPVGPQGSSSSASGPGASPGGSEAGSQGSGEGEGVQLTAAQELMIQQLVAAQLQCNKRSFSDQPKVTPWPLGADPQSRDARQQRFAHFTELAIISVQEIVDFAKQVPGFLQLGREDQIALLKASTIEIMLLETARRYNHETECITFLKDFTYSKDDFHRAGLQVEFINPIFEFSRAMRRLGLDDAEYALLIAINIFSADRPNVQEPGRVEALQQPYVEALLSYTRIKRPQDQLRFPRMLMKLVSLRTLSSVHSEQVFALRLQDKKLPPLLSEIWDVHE

[3] = Permeability across apical to basolateral membrane in human Caco-2 cells; assay type: ADME, cell-based; settings: read-out: permeability
Method in brief: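 Caco-2 monolayer permeability, apical-to-basolateral direction (Pc, nm/s). An efflux ratio is also reported.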

Mus musculus = assay: Protection against recombinant human IL23-induced acanthosis C57BL/6 mouse model assessed as reduction in IL-17A mRNA levels at 15 mg/kg, po BID BID for 10 days by qRT-PCR analysis relative to control; assay type: functional; set-up: scale not given: the % may be the effect or the level left; settings: time 10 day
Method in brief: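 In the IL-23 ear-injection model in C57BL/6 mice with BID oral dosing, ear tissue was collected from all animals at study end on day 10. IL-17A and IL-17F mRNA expression was quantified by qPCR and compared with the placebo arm.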

Vd [1]: 2.9 L/kg
EC50 [2]: > 5 µM
Papp A→B [3]: 10.6 ×10⁻⁶ cm/s
SMILES: CC(C)(O)C(=O)N[C@@H]1CC[C@@]2(S(=O)(=O)c3ccc(F)cc3)c3ccc(C(F)(C(F)(F)F)C(F)(F)F)cc3CC[C@@H]12
Activity (Mus musculus): 71.6%
